From ChEMBL document CHEMBL1833883, “Synthesis and antiangiogenic activity of new silybin galloyl esters” (J Med Chem, 2011)
Values after ≈ are worked out from the molar mass of the structure shown. Active and inactive are the calls of the source. The calls are words filed in the database; no cut-off is given here.

What was measured:
[1] = Cytotoxicity against HUVEC assessed as cell viability at concentration higher than IC50 after 16 hrs by MTT assay; format: cell-based; conditions: human, HUVEC cells; read-out: Activity
Outline: (§1)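 Confluent HUVECs on gelatin-coated wells treated with serial dilutions of compound in fresh EGM for 16 h (overnight, 16–20 h). MTT added in medium at 1 mg/mL, 3 h at 37 °C; formazan dissolved in 1% NH₃/DMSO and absorbance read at 540 nm. IC50 reported as mean ± SD of three independent experiments, each run in triplicate.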

[2] = test system: HUVEC; experiment: Cytotoxicity against HUVEC by LDH release assay; format: cell-based; conditions: human
Outline: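 Confluent HUVECs on gelatin-coated wells exposed overnight (16–20 h) to serial dilutions of compound in fresh EGM. Culture medium then sampled to measure LDH leakage.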

[3] = test system: HUVEC; experiment: Antiangiogenic activity in HUVEC assessed as inhibition of cell migration after 16 to 20 hrs by wound healing migration assay; format: functional; conditions: Homo sapiens
Outline: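 HUVECs (passages 2–6, isolated from umbilical cord by collagenase digestion, grown in EGM) as confluent monolayers; one 1-mm cell-free line scratched per well, cells washed twice with PBS, then given fresh EGM with or without compound. Wound photographed at time zero and after overnight (16–20 h) incubation at 37 °C. Minimal inhibitory concentration taken from reoccupation of the wound space.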

[4] = test system: HUVEC; experiment: Antiproliferative activity against HUVEC assessed as inhibition of cell growth after 3 days by MTT assay; format: functional, cell-based; conditions: Homo sapiens, 72 h
Outline: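 4 × 10³ HUVECs incubated with serial dilutions of compound for 3 days. MTT (5 mg/mL, 10 μL) added and incubated 3 h at 37 °C; formazan dissolved in 1% NH₃ in DMSO and read at 540 nm. IC50 reported as mean ± SD of three independent experiments, each run in triplicate.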

[5] = test system: HUVEC; experiment: Antiangiogenic activity in HUVEC assessed as inhibition of tube formation at 50 uM after 6 hrs by Matrigel assay; format: functional, cell-based; conditions: Homo sapiens
[6] = test system: HUVEC; experiment: Cytotoxicity against HUVEC assessed as cell viability after 16 hrs by MTT assay; format: cell-based; conditions: Homo sapiens; outline: as §1
[7] = test system: HUVEC; experiment: Antiangiogenic activity in HUVEC assessed as inhibition of tube formation after 6 hrs by Matrigel assay relative to control; format: functional, cell-based; conditions: Homo sapiens
Outline: (§2)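 Roughly 1 × 10⁴ HUVECs plated in EGM on polymerized Matrigel (9 mg/mL), with or without compound; 2-methoxyestradiol 10 μM as positive control. Three images per well taken at 40× magnification. Tube formation scored in a field of about 100 cells as (sprouting×1 + connected×2 + polygons×3)/total cells, and expressed as % of untreated control; p < 0.05 versus control.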

[8] = Cytotoxicity against HUVEC assessed as cell viability at 100 uM after 16 hrs by MTT assay; format: cell-based; conditions: human, HUVEC cells; read-out: Activity; outline: as §1
[9] = test system: HUVEC; experiment: Antiangiogenic activity in HUVEC assessed as inhibition of tube formation at 10 uM after 6 hrs by Matrigel assay relative to control; format: functional; conditions: Homo sapiens; outline: as §2
[10] = test system: HUVEC; experiment: Antiangiogenic activity in HUVEC assessed as inhibition of tube formation at 20 uM after 6 hrs by Matrigel assay relative to control; format: functional; conditions: Homo sapiens; outline: as §2
[11] = test system: HUVEC; experiment: Antiangiogenic activity in HUVEC assessed as inhibition of tube formation after 24 hrs by Matrigel assay; format: functional; conditions: Homo sapiens
Outline: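 Matrigel (9 mg/mL) polymerized at 37 °C for at least 30 min. About 1 × 10⁴ HUVECs seeded in EGM with or without compound; 2-methoxyestradiol 10 μM as positive control. After 24 h, the minimal inhibitory concentration was taken as the lowest concentration at which no tubular structures formed.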

[12] = test system: HUVEC; experiment: Antiangiogenic activity in HUVEC assessed as inhibition of tube formation at 30 uM after 6 hrs by Matrigel assay relative to control; format: functional; conditions: Homo sapiens; outline: as §2
[13] = test system: HUVEC; experiment: Antiangiogenic activity in HUVEC assessed as inhibition of tube formation at 75 uM after 6 hrs by Matrigel assay; format: functional, cell-based; conditions: Homo sapiens
[14] = test system: HUVEC; experiment: Antiangiogenic activity in HUVEC assessed as inhibition of tube formation at 10 uM after 6 hrs by Matrigel assay; format: functional, cell-based; conditions: Homo sapiens; outline: as §2
[15] = test system: HUVEC; experiment: Antiangiogenic activity in HUVEC assessed as inhibition of tube formation up to 75 uM after 6 hrs by Matrigel assay; format: functional, cell-based; conditions: Homo sapiens; outline: as §2

Compound	viability at 16 h [1]	Activity [2]	MIC [3]	IC50 [4]	inhibition [5]	IC50 [6]	inhibition [7]	viability at 16 h, 100 µM [8]	inhibition at 10 µM [9]	inhibition at 20 µM [10]	MIC [11]	inhibition at 30 µM [12]	inhibition [13]	inhibition [14]	inhibition [15]
COc1cc([C@@H]2Oc3cc([C@H]4Oc5cc(OC(=O)c6cc(O)c(O)c(O)c6)cc(O)c5C(=O)[C@@H]4O)ccc3O[C@H]2CO)ccc1O	50%	Non-toxic	10 µM (≈ 6.35 µg/mL)	4.29 µM	Active	7.85 µM	Dose-dependent effect	40%	79.9%						
COc1cc(C2Oc3cc([C@H]4Oc5cc(O)cc(O)c5C(=O)[C@@H]4O)ccc3OC2CO)ccc1OC(=O)c1cc(O)c(O)c(O)c1 (some centres undefined)		Non-toxic	20 µM (≈ 12.7 µg/mL)	10.3 µM		35.4 µM				94.5%	60 µM (≈ 38.1 µg/mL)	49.5%			
COc1cc(C2Oc3cc([C@H]4Oc5cc(O)cc(O)c5C(=O)[C@@H]4O)ccc3OC2CO)ccc1O (mixture of isomers) [SILIBININ]		Non-toxic	50 µM	9.99 µM		72.6 µM					75 µM		Active		
COc1cc2c(cc1O)CC[C@@H]1[C@@H]2CC[C@]2(C)[C@@H](O)CC[C@@H]12														Active	
COc1cc([C@@H]2Oc3cc([C@H]4Oc5cc(O)cc(O)c5C(=O)[C@@H]4O)ccc3O[C@H]2CO)ccc1O [SILYBIN B]		Non-toxic		6.49 µM		60.5 µM									
COc1cc(C2Oc3cc([C@H]4Oc5cc(O)cc(O)c5C(=O)[C@@H]4O)ccc3OC2COC(=O)c2cc(O)c(O)c(O)c2)ccc1O (some centres undefined)		Non-toxic	20 µM (≈ 12.7 µg/mL)	11.6 µM		55 µM					75 µM (≈ 47.6 µg/mL)				
COc1cc(C2Oc3cc([C@H]4Oc5cc(OC(=O)c6cc(O)c(O)c(O)c6)cc(O)c5C(=O)[C@@H]4O)ccc3OC2CO)ccc1O (some centres undefined)	50%	Non-toxic	10 µM (≈ 6.35 µg/mL)	4.75 µM	Active	9.21 µM	Dose-dependent effect	40%	79.9%		25 µM (≈ 15.9 µg/mL)				
COc1cc([C@H]2Oc3cc([C@H]4Oc5cc(O)cc(O)c5C(=O)[C@@H]4O)ccc3O[C@@H]2CO)ccc1O [SILYBIN A]		Non-toxic		8.83 µM		62.3 µM									
COc1cc(C2Oc3cc([C@H]4Oc5cc(O)cc(O)c5C(=O)[C@@H]4OC(=O)c4cc(O)c(O)c(O)c4)ccc3OC2CO)ccc1O (some centres undefined)		Non-toxic	50 µM (≈ 31.7 µg/mL)	12.3 µM		65 µM					75 µM (≈ 47.6 µg/mL)				inactive
COc1cc([C@H]2Oc3cc([C@H]4Oc5cc(OC(=O)c6cc(O)c(O)c(O)c6)cc(O)c5C(=O)[C@@H]4O)ccc3O[C@@H]2CO)ccc1O	50%	Non-toxic	10 µM (≈ 6.35 µg/mL)	6.06 µM	Active	17.1 µM	Dose-dependent effect	40%	79.9%						
